# Laboratory results as given in ChEMBL document CHEMBL5230171, “Expanding the structure-activity relationships of alkynyl diphenylurea scaffold as promising antibacterial agents” (RSC Med Chem, 2023).
# Activity calls are given as the source filed them. The rule behind the calls is not given here.
# Tests used:
# Staphylococcus aureus [1] = test: Antibacterial activity against vancomycin resistant Staphylococcus aureus 12 assessed as inhibition of bacterial growth at 0.5 ug/ml incubated for 18 to 20 hrs by CLSI protocol based broth microdilution method; format: functional, organism-based; conditions: dose 0.5 µg/ml, time 18-20 hrs
# Staphylococcus aureus [2] = test: Antibacterial activity against methicillin sensitive Staphylococcus aureus 6538 assessed as inhibition of bacterial growth at 0.5 ug/ml incubated for 18 to 20 hrs by CLSI protocol based broth microdilution method; format: functional, organism-based; conditions: dose 0.5 µg/ml, time 18-20 hrs
# Summary of the method: (§1)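 Staphylococcal and E. coli strains were diluted from a 0.5 McFarland suspension in cation-adjusted Mueller Hinton broth to ~5 × 10^5 CFU mL−1. They were incubated with serial dilutions of test agent in broth microdilution, and the MIC was recorded.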
# Staphylococcus aureus [3] = test: Antibacterial activity against methicillin sensitive Staphylococcus aureus 107 assessed as inhibition of bacterial growth at 0.5 ug/ml incubated for 18 to 20 hrs by CLSI protocol based broth microdilution method; format: functional, organism-based; conditions: dose 0.5 µg/ml, time 18-20 hrs; summary of the method: as §1
# Staphylococcus aureus [4] = test: Antibacterial activity against methicillin resistant Staphylococcus aureus 386 assessed as inhibition of bacterial growth at 0.5 ug/ml incubated for 18 to 20 hrs by CLSI protocol based broth microdilution method; format: functional, organism-based; conditions: dose 0.5 µg/ml, time 18-20 hrs
# Staphylococcus aureus [5] = test: Antibacterial activity against methicillin resistant Staphylococcus aureus 123 assessed as inhibition of bacterial growth at 0.5 ug/ml incubated for 18 to 20 hrs by CLSI protocol based broth microdilution method; format: functional, organism-based; conditions: dose 0.5 µg/ml, time 18-20 hrs
# Staphylococcus aureus [6] = test: Antibacterial activity against methicillin resistant Staphylococcus aureus 119 assessed as inhibition of bacterial growth at 0.5 ug/ml incubated for 18 to 20 hrs by CLSI protocol based broth microdilution method; format: functional, organism-based; conditions: dose 0.5 µg/ml, time 18-20 hrs
# Staphylococcus aureus [7] = test: Antibacterial activity against vancomycin resistant Staphylococcus aureus 9 assessed as inhibition of bacterial growth at 0.5 ug/ml incubated for 18 to 20 hrs by CLSI protocol based broth microdilution method; format: functional, organism-based; conditions: dose 0.5 µg/ml, time 18-20 hrs
# Staphylococcus aureus [8] = test: Antibacterial activity against methicillin resistant Staphylococcus aureus NRS384 USA300 assessed as inhibition of bacterial growth incubated for 18 to 20 hrs by CLSI protocol based broth microdilution method; format: functional; conditions: time 18-20 hrs, read-out: MIC
# Summary of the method: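 Broth microdilution against staphylococcal clinical isolates. Each strain was prepared as a 0.5 McFarland suspension and diluted in cation-adjusted Mueller Hinton broth to ~5 × 10^5 CFU mL−1. Serial dilutions of test agents in DMSO stock were incubated with the bacteria, and the MIC was recorded.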
# Staphylococcus aureus [9] = test: Antibacterial activity against methicillin resistant Staphylococcus aureus 384 assessed as inhibition of bacterial growth at 0.5 ug/ml incubated for 18 to 20 hrs by CLSI protocol based broth microdilution method; format: functional, organism-based; conditions: dose 0.5 µg/ml, time 18-20 hrs
# [10] = Cytotoxicity against human HaCaT cells assessed as tolerance by measuring cell viability at 64 ug/ml incubated for 24 hrs by MTS assay relative to control; format: toxicity, cell-based; conditions: at 64 µg/mL, read-out: Activity
# Summary of the method: (§2)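 Vero or HaCaT cells were exposed to 32, 64 and 128 μg mL−1 compound in triplicate for 24 h at 37 °C, 5% CO2, with a DMSO control. MTS was then added for 4 h and OD490 read. Analysis used two-way ANOVA with Dunnett's post hoc test (p < 0.05).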
# Vero = test: Cytotoxicity against African green monkey Vero cells assessed as reduction in cell viability at 64 ug/ml incubated for 24 hrs by MTS assay; format: toxicity, cell-based; conditions: chlorocebus sabaeus, dose 64 µg/ml; summary of the method: as §2
# Staphylococcus aureus [11] = test: Antibacterial activity against vancomycin resistant Staphylococcus aureus 10 assessed as inhibition of bacterial growth at 0.5 ug/ml incubated for 18 to 20 hrs by CLSI protocol based broth microdilution method; format: functional, organism-based; conditions: dose 0.5 µg/ml, time 18-20 hrs
# Staphylococcus aureus [12] = test: Antibacterial activity against methicillin resistant Staphylococcus aureus 385 assessed as inhibition of bacterial growth at 0.5 ug/ml incubated for 18 to 20 hrs by CLSI protocol based broth microdilution method; format: functional, organism-based; conditions: dose 0.5 µg/ml, time 18-20 hrs
SMILES,Activity (Staphylococcus aureus [1]),Activity (Staphylococcus aureus [2]),Activity (Staphylococcus aureus [3]),Activity (Staphylococcus aureus [4]),Activity (Staphylococcus aureus [5]),Activity (Staphylococcus aureus [6]),Activity (Staphylococcus aureus [7]),MIC (Staphylococcus aureus [8]) [µg/mL],Activity (Staphylococcus aureus [9]),"viability at 24 h, 64 ug/ml [10] [%]",Activity (Vero),Activity (Staphylococcus aureus [11]),Activity (Staphylococcus aureus [12])
CCCCCCC#Cc1ccc(NC(=O)Nc2ccc(/C(C)=N/NC(=N)N)cc2)cc1,Active,Active,Active,Active,Active,Active,Active,0.5,Active,100,Non-Toxic,Active,Active
CCCC#Cc1ccc(NC(=O)Nc2ccc(/C(C)=N/NC(=N)N)cc2)cc1,,,,,,,,0.5,,,,,
CCCCCC#Cc1ccc(NC(=O)Nc2ccc(/C(C)=N/NC(=N)N)cc2)cc1,Active,Active,Active,Active,Active,Active,Active,0.5,Active,100,Non-Toxic,Active,Active
